Drawing on ChEMBL document CHEMBL1123864, “Synthetic bovine prothrombin precursor 13-29 for studies of vitamin K dependent carboxylase” (J Med Chem, 1987), this text covers Activity and Km for four molecules.

The target of data set [1] is T1, Vitamin K-dependent gamma-carboxylase (Rattus norvegicus) (UniProt O88496).
T1 sequence (whole entry): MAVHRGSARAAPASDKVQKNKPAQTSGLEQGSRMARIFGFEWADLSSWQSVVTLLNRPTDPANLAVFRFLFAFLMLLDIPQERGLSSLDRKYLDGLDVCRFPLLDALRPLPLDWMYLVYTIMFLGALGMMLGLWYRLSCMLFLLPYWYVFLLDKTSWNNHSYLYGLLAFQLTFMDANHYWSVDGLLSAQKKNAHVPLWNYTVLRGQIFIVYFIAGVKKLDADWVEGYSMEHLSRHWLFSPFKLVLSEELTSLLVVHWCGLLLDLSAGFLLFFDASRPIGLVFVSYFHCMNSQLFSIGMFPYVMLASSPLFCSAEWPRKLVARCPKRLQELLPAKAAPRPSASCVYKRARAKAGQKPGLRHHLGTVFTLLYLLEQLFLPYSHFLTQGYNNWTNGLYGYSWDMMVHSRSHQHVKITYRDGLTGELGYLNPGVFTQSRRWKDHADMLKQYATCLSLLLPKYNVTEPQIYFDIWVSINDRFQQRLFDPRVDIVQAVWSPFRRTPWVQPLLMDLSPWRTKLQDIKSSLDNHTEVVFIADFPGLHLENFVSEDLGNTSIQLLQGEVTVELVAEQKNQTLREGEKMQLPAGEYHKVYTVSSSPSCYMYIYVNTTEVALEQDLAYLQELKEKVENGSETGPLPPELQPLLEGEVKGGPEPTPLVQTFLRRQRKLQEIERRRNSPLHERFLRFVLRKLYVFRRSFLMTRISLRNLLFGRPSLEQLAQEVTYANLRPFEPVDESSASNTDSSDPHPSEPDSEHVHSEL
The experiment in a line: Substrate activity was determined for the rat liver microsomal vitamin K dependent carboxylase by dpm incorporation at 0.125 mM. In a few lines:
(§1)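 Rat liver microsomal carboxylase with the peptide as substrate. Incubations ran 60 min at 17 °C in duplicate and were averaged. Read-out was dpm incorporated, with the no-vitamin K blank subtracted. The enzyme requires oxygen, reduced vitamin K and carbon dioxide.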
A general note: Liver microsomes are a subcellular fraction often used to study metabolism.

The target in data set [2] is T1, Vitamin K-dependent gamma-carboxylase (Rattus norvegicus). The experiment in a line: Substrate activity was determined for the rat liver microsomal vitamin K dependent carboxylase by dpm incorporation at 0.0625 mM. In a few lines:
as §1

Data set [3] shares this target. Description: Substrate activity was determined for the rat liver microsomal vitamin K dependent carboxylase by dpm incorporation at 0.25 mM. In a few lines: as §1
Data set [4] has the same target. Description: Evaluated as substrate for the rat liver microsomal vitamin K dependent carboxylase by dpm incorporation at 0.0625 mM. In a few lines: as §1
Data set [5] has the same target. Description: Evaluated as substrate for the rat liver microsomal vitamin K dependent carboxylase by dpm incorporation at 0.25 mM. The essentials:
as §1

Data set [6] shares this target. The experiment in a line: Evaluated as substrate for the rat liver microsomal vitamin K dependent carboxylase by dpm incorporation at 0.125 mM. The essentials: as §1
Substrate in data set [7]: CC(C)C[C@H]1NC(=O)[C@H](N)CSSC[C@@H](C(=O)O)NC(=O)[C@@H]2CCCN2C(=O)[C@@H](CCC(=O)O)NC(=O)[C@H](CCC(=O)O)NC1=O
The experiment in a line: Binding affinity was evaluated for the compound against Vitamin K dependent carboxylase.

Peptide text beside a SMILES is read from it. * marks the point of attachment. Boc = CC(C)(C)OC(=O)*; Acm = CC(=O)NC*

`CC(C)C[C@H](NC(=O)[C@@H](N)CC(N)=O)C(=O)N[C@@H](CCC(=O)O)C(=O)N[C@@H](CCCN=C(N)N)C(=O)N[C@@H](CCC(=O)O)C(=O)N[C@@H]1CSSC[C@@H](C(=O)N[C@@H](CO)C(=O)N[C@@H](CCCN=C(N)N)C(=O)N[C@@H](CCC(=O)O)C(=O)N[C@@H](CCC(=O)O)C(=O)N[C@@H](C)C(=O)N[C@@H](Cc2ccccc2)C(=O)O)NC(=O)[C@@H]2CCCN2C(=O)[C@@H](CCC(=O)O)NC(=O)[C@H](CCC(=O)O)NC(=O)[C@@H](CC(C)C)NC1=O`: the figures for the Activity in data set [1], in data set [2] and in data set [3] were 480, 240 and 810, respectively.
Take `COC(=O)[C@H](CC(C)C)NC(=O)[C@H](CCC(=O)O)NC(=O)[C@H](CCC(=O)O)NC(=O)OC(C)(C)C` (Boc-Glu-Glu-Leu-OMe): the values for the Activity in data set [4], in data set [5] and in data set [6] were 3020, 11400 and 5770, respectively.
Regarding `CC(=O)NCSC[C@H](NC(=O)[C@H](CCC(=O)O)NC(=O)[C@H](CCCN=C(N)N)NC(=O)[C@H](CCC(=O)O)NC(=O)[C@H](CC(C)C)NC(=O)[C@@H](N)CC(N)=O)C(=O)N[C@@H](CC(C)C)C(=O)N[C@@H](CCC(=O)O)C(=O)N[C@@H](CCC(=O)O)C(=O)N1CCC[C@H]1C(=O)N[C@@H](CSCNC(C)=O)C(=O)N[C@@H](CO)C(=O)N[C@@H](CCCN=C(N)N)C(=O)N[C@@H](CCC(=O)O)C(=O)N[C@@H](CCC(=O)O)C(=O)N[C@@H](C)C(=O)N[C@@H](Cc1ccccc1)C(=O)O` (H-NLEREC(Acm)LEEPC(Acm)SREEAF-OH), the figures for the Activity in data set [1], in data set [2] and in data set [3] were 920, 480 and 2380, respectively.

B1: Vitamin K-dependent gamma-carboxylase (Rattus norvegicus), O88496 (protein)
chain: T1 sequence (whole entry)
With B1, the Michaelis-Menten constant (Km) – broadly, the substrate concentration at which the rate is half of its maximum – in data set [7] amounted to 3000 µM.
